18 compounds from ChEMBL document CHEMBL1240512, “Discovery of a potent and selective noncovalent linear inhibitor of the hepatitis C virus NS3 protease (BI 201335)” (J Med Chem, 2010) can be followed below.

Data set [1] is described as follows: AUC (0 to infinity) in rat at 5 mg/kg, po. It counts as ADME, organism-based. The arrangement: time infinity, dose 5 mg/kg, route oral. The settings on record: plasma. An outline of the steps: (§1)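 Male Sprague-Dawley rats (275-300 g), fasted overnight with 10% dextrose in water; single oral gavage 5 mg/kg in 0.5% Methocel/0.3% Tween-80 (10 mL/kg). Carotid cannula sampling at 0-8 h; plasma pooled from three rats per time point, solid-phase extracted, LC-MS quantified; noncompartmental analysis. F derived using the 2 mg/kg iv arm.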

The nature of data set [2]: Cmax in rat at 5 mg/kg, po. It counts as ADME, organism-based. To be noted: in vivo. More on the design: dose 5 mg/kg, route oral. An outline of the steps: as §1
Data set [3] in a line: Inhibition of HCV NS3 protease. More on the design: species or system Hepacivirus hominis. An outline of the steps: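 Genotype 1b NS3-NS4A (0.5 nM) with 5 μM fluorogenic depsipeptide substrate anthranilyl-DDIVPAbu[C(O)-O]AMY(3-NO2)-TW-OH in 50 mM Tris-HCl pH 8.0, 0.25 M sodium citrate, 0.01% dodecyl maltoside, 1 mM TCEP, 5% DMSO; 60-70 min at 23 °C, stopped with 1 M MES pH 5.8; product fluorescence read; IC50 from percent inhibition by nonlinear fit.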

A short description of data set [4]: Oral bioavailability in rat at 5 mg/kg. To be noted: in vivo. It counts as ADME, organism-based. An outline of the steps: as §1
Data set [5] has as its system Hepatitis C virus. As to the kind of experiment: Antiviral activity against HCV Con1 by cell based-luciferase reporter gene assay. The data set is classed as functional, organism-based, Hepacivirus hominis. An outline of the steps:
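Bicistronic luciferase reporter replicon cells (Con1 genotype 1b NS2-NS5B) exposed to compound for 72 h; luciferase read with Bright-Glo substrate by luminescence. EC50 fitted by nonlinear regression.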

A short description of data set [6]: Half life in rat at 2 mg/kg, iv. To be noted: in vivo. The data set is classed as ADME, organism-based. The arrangement: dose 2 mg/kg, route intravenous. In a few lines:
(§2)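 Male Sprague-Dawley rats (275-300 g), fasted overnight with 10% dextrose water access, given 2 mg/kg intravenously. Blood drawn via right carotid cannula at 5 min and 0.25-8 h; plasma pooled from three animals per time point, solid-phase extraction, LC-MS measurement; parameters from noncompartmental analysis.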

Data set [7] in a line: Volume of distribution at steady state in rat at 2 mg/kg, iv. More on the design: dose 2 mg/kg, route intravenous. The data set is classed as ADME, organism-based. The settings on record: in vivo, read-out: Vdss. An outline of the steps: as §2
A short description of data set [8]: Clearance in rat at 2 mg/kg, iv. To be noted: in vivo. The data set is classed as ADME, organism-based. The arrangement: dose 2 mg/kg, route intravenous. An outline of the steps: as §2

Compound `C=C[C@@H]1C[C@]1(NC(=O)[C@@H]1C[C@@H](Oc2cc(-c3csc(NC(C)C)n3)nc3cc(OC)ccc23)CN1C(=O)[C@@H](NC(=O)OC1CCCC1)C(C)(C)C)C(=O)O` gave an AUC(0-inf) in data set [1] of 2.4 µM·h. The same compound displayed a Cmax in data set [2] of 790 nM. In data set [3], this compound registered a concentration for half-maximal inhibition (IC50) of 14 nM. The same compound gave a bioavailability in data set [4] of 54%. In data set [5], this compound had an EC50 of 45 nM. This compound gave a half-life in data set [6] of 2.6 h. In data set [7], the Vd turned out to be 3.7 L/kg. Besides, the clearance in data set [8] is 24 mL/min/kg.
Regarding `C=C[C@@H]1C[C@]1(NC(=O)[C@@H]1C[C@@H](Oc2cc(-c3csc(NC(C)C)n3)nc3cc(OC)ccc23)CN1C(=O)[C@@H](O)C(C)(C)C)C(=O)O`, it took 320 nM to reach half-maximal inhibition in data set [3] (IC50).
`C=C[C@@H]1C[C@]1(NC(=O)[C@@H]1C[C@@H](Oc2cc(-c3csc(NC(C)C)n3)nc3cc(OC)ccc23)CN1C(=O)[C@@H](NC(=O)OC(C)(C)C)C(C)(C)C)C(=O)O` had an IC50 in data set [3] of 43 nM.
Compound `C=C[C@@H]1C[C@]1(NC(=O)[C@@H]1C[C@@H](Oc2cc(-c3csc(NC(C)C)n3)nc3cc(OC)ccc23)CN1C(=O)[C@@H](NC(=O)OC1CCC1)C(C)(C)C)C(=O)O` registered an IC50 in data set [3] of 12 nM. This compound displayed an EC50 in data set [5] of 110 nM.
Consider `C=C[C@@H]1C[C@]1(NC(=O)[C@@H]1C[C@@H](Oc2cc(-c3csc(NC(C)C)n3)nc3cc(OC)ccc23)CN1C(=O)[C@@H](NC(=O)OC1CCCCC1)C(C)(C)C)C(=O)O`, for which it took 18 nM to reach half-maximal inhibition in data set [3] (IC50). In data set [5], this compound gave an EC50 of 90 nM.
In the same order, the values of `C=C[C@@H]1C[C@]1(NC(=O)[C@@H]1C[C@@H](Oc2cc(-c3csc(NC(C)=O)n3)nc3cc(OC)ccc23)CN1C(=O)[C@@H](NC(=O)OC1CCCC1)C(C)(C)C)C(=O)O` are 5 nM and 34 nM.
`C=C[C@@H]1C[C@]1(NC(=O)[C@@H]1C[C@@H](Oc2cc(-c3csc(NC(=O)CC(C)(C)C)n3)nc3cc(OC)ccc23)CN1C(=O)[C@@H](NC(=O)OC1CCCC1)C(C)(C)C)C(=O)O`: the AUC(0-inf) in data set [1] was determined as 2.8 µM·h. Besides, the peak level in data set [2] (Cmax) was 1100 nM. In data set [3], this compound had an IC50 of 17 nM. In data set [4], this compound returned a bioavailability of 39%. Moreover, the EC50 in data set [5] was 68 nM. In data set [6], this compound showed a half-life of 1.2 h. Moreover, in data set [7], the Vd was 0.83 L/kg. Moreover, the clearance in data set [8] is 14 mL/min/kg.
As to `C=C[C@@H]1C[C@]1(NC(=O)[C@@H]1C[C@@H](Oc2cc(-c3csc(NC(C)C)n3)nc3c(C)c(OC)ccc23)CN1C(=O)[C@@H](NC(=O)OC1CCCC1)C(C)(C)C)C(=O)O`, the concentration for half-maximal inhibition (IC50) in data set [3] worked out at 15 nM. In data set [5], the concentration for a half-maximal effect (EC50) stood at 40 nM.
With `C=C[C@@H]1C[C@]1(NC(=O)[C@@H]1C[C@@H](Oc2cc(-c3csc(NC(C)=O)n3)nc3c(C)c(OC)ccc23)CN1C(=O)[C@@H](NC(=O)OC1CCCC1)C(C)(C)C)C(=O)O`, the IC50 in data set [3] was 8 nM. Moreover, the EC50 in data set [5] stood at 19 nM.
As to `C=C[C@@H]1C[C@]1(NC(=O)[C@@H]1C[C@@H](Oc2cc(-c3csc(NC(=O)CC)n3)nc3c(C)c(OC)ccc23)CN1C(=O)[C@@H](NC(=O)OC1CCCC1)C(C)(C)C)C(=O)O`, the AUC(0-inf) in data set [1] turned out to be 3.5 µM·h. The compound further gave a Cmax in data set [2] of 820 nM. The compound also had an IC50 in data set [3] of 10 nM. The same compound had a bioavailability in data set [4] of 56%. In data set [5], this compound gave an EC50 of 17 nM. For the same compound, the half-life in data set [6] is 1.7 h. In data set [7], the Vd was 1.8 L/kg. Besides, the clearance in data set [8] was 15 mL/min/kg.
In the case of `C=C[C@@H]1C[C@]1(NC(=O)[C@@H]1C[C@@H](Oc2cc(-c3csc(NC(=O)CC)n3)nc3c(F)c(OC)ccc23)CN1C(=O)[C@@H](NC(=O)OC1CCCC1)C(C)(C)C)C(=O)O`, inhibition in data set [3] was half-maximal at 7 nM (IC50). The EC50 in data set [5] was 36 nM.
`C=C[C@@H]1C[C@]1(NC(=O)[C@@H]1C[C@@H](Oc2cc(-c3csc(NC(=O)CC)n3)nc3c(Cl)c(OC)ccc23)CN1C(=O)[C@@H](NC(=O)OC1CCCC1)C(C)(C)C)C(=O)O` displayed an IC50 in data set [3] of 7 nM. This compound came in with an EC50 in data set [5] of 11 nM.
Taken in the same sequence, the figures for `C=C[C@@H]1C[C@]1(NC(=O)[C@@H]1C[C@@H](Oc2cc(-c3csc(NC(=O)CC)n3)nc3c(Br)c(OC)ccc23)CN1C(=O)[C@@H](NC(=O)OC1CCCC1)C(C)(C)C)C(=O)O` were 7 nM and 5 nM.
Compound `C=C[C@@H]1C[C@]1(NC(=O)[C@@H]1C[C@@H](Oc2cc(-c3csc(NC(=O)OC)n3)nc3c(Br)c(OC)ccc23)CN1C(=O)[C@@H](NC(=O)OC1CCCC1)C(C)(C)C)C(=O)O` came in with an IC50 in data set [3] of 6 nM. Besides, in data set [5], the midpoint of the response, the EC50, lay at 3 nM.
Taken in the same sequence, the figures for `C=C[C@@H]1C[C@]1(NC(=O)[C@@H]1C[C@@H](Oc2cc(-c3csc(NC(=O)OC(C)C)n3)nc3c(Br)c(OC)ccc23)CN1C(=O)[C@@H](NC(=O)OC1CCCC1)C(C)(C)C)C(=O)O` were 6 nM and 6 nM.
Taken in the same sequence, the figures for `C=C[C@@H]1C[C@]1(NC(=O)[C@@H]1C[C@@H](Oc2cc(-c3ccccc3)nc3cc(OC)ccc23)CN1C(=O)[C@@H](NC(=O)OC1CCCC1)C(C)(C)C)C(=O)O` were 14 nM and 550 nM.
In the same order, the values of `COc1ccc2c(O[C@@H]3C[C@H]4C(=O)N[C@]5(C(=O)O)C[C@H]5/C=C\CCCCC[C@H](NC(=O)OC5CCCC5)C(=O)N4C3)cc(-c3csc(NC(C)C)n3)nc2c1` [CILUPREVIR] are 3 nM and 2 nM.
Regarding `C=C[C@@H]1C[C@]1(NC(=O)[C@@H]1C[C@@H](Oc2cc(-c3csc(NC(=O)C(C)C)n3)nc3c(Br)c(OC)ccc23)CN1C(=O)[C@@H](NC(=O)OC1CCCC1)C(C)(C)C)C(=O)O` [FALDAPREVIR], in data set [3], the IC50 was determined as 3 nM. Also, a half-maximal response in data set [5] (EC50) required 3 nM.
